Each molecule was assayed against T1, Serotonin 2 (5-HT2) receptor (Rattus norvegicus, UniProt P30994+P08909+P14842) (assay: Compound was evaluated for binding affinity towards 5-hydroxytryptamine 2 receptor in rat anterior cortex using [125I]DOI as radioligand).
Procedure, shortened: (§1)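 Competition binding against the named radioligand on the native tissue membranes shown, radioligand at roughly its K_D for the binding system; procedures otherwise follow earlier published methods.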

| SMILES | IC50 [µM] |
| --- | --- |
| CN(C)CCc1c[nH]c2cc3c(cc12)OCCC3 | 0.92 |
| Cn1cc(CCN)c2c3c(ccc21)OCCC3 | 0.014 |
| CN(C)CCc1cn(C)c2ccc3c(c12)CCCO3 | 0.081 |
| NCCc1c[nH]c2ccc3c(c12)CCCO3 | 0.014 |

The molecules below were run against T2, 5-hydroxytryptamine receptor 1A (Rattus norvegicus, UniProt P19327) (assay: Compound was evaluated for binding affinity towards 5-hydroxytryptamine 1A receptor in rat cortex using [3H]-8-OH-DPAT as radioligand).
T2 sequence (P19327 whole entry): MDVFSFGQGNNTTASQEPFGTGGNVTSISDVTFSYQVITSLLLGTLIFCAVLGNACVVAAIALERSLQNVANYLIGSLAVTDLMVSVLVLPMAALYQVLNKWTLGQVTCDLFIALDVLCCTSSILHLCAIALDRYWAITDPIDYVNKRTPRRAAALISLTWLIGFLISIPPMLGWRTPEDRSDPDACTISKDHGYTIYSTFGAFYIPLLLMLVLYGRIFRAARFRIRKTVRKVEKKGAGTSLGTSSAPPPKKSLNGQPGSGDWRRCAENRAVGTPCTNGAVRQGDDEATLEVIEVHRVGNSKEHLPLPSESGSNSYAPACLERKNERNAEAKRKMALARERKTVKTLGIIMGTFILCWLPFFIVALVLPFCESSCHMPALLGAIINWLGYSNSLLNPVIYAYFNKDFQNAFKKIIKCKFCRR
Procedure, shortened: as §1

| SMILES | IC50 [µM] |
| --- | --- |
| CN(C)CCc1c[nH]c2cc3c(cc12)OCCC3 | 1.2 |
| CN(C)CCc1cn(C)c2ccc3c(c12)CCCO3 | 5.4 |
| NCCc1c[nH]c2ccc3c(c12)CCCO3 | 0.61 |
| COc1ccc2[nH]cc(CCN(C)C)c2c1 [MEBUFOTENIN] | 0.011 |

Each molecule was assayed against T1, Serotonin 2 (5-HT2) receptor (assay: Compound was evaluated for binding affinity towards 5-hydroxytryptamine 2 receptor in rat anterior cortex using [3H]ketanserin as radioligand).
Procedure, shortened: as §1

| SMILES | IC50 [µM] |
| --- | --- |
| CN(C)CCc1c[nH]c2cc3c(cc12)OCCC3 | 5.9 |
| Cn1cc(CCN)c2c3c(ccc21)OCCC3 | 0.8 |
| CN(C)CCc1cn(C)c2ccc3c(c12)CCCO3 | 1 |
| NCCc1c[nH]c2ccc3c(c12)CCCO3 | 2.2 |
